Source: ChEMBL document CHEMBL2407028, “Discovery of novel oxazolidinedione derivatives as potent and selective mineralocorticoid receptor antagonists” (Bioorg Med Chem Lett, 2013)
pEC50, pIC50: −log10 of the molar value.

Experiments:
[1] = system: Rattus norvegicus; assay: Dose normalized AUC in rat at 1 mg/kg, po; assay type: ADME, organism-based; set-up: dose 1 mg/kg, route oral; conditions: in vivo
In short: (§1)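 Rats dosed at 1 mg/kg iv (n = 2) or 1 mg/kg po (n = 3), formulated at 1 mg/mL in PEG 200:water (70:30). Blood concentrations measured by LC/MS/MS after protein precipitation with acetonitrile.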

[2] = system: Rattus norvegicus; assay: Dose normalized AUC in rat at 1 mg/kg, iv; assay type: ADME, organism-based; set-up: dose 1 mg/kg, route intravenous; conditions: in vivo; in short: as §1
[3] = Cmax in rat at 1 mg/kg, iv and 1 mg/lg, po; assay type: ADME, organism-based; set-up: dose 1 mg/kg, route oral; conditions: in vivo; in short: as §1
[4] = Half life in rat at 1 mg/kg, iv and 1 mg/lg, po; assay type: ADME, organism-based; set-up: dose 1 mg/kg, route oral; conditions: in vivo; in short: as §1
[5] = system: Rattus norvegicus; assay: Volume of distribution at steady state in rat at 1 mg/kg, iv and 1 mg/lg, po; assay type: ADME, organism-based; set-up: dose 1 mg/kg, route oral; conditions: in vivo; in short: as §1
[6] = Oral bioavailability in rat at 1 mg/kg; assay type: ADME, organism-based; conditions: in vivo; in short: as §1
[7] = molecular target: T1, Mineralocorticoid receptor (Homo sapiens, UniProt P08235); assay: Antagonist activity at human mineralocorticoid receptor assessed as inhibition of binding to coactivator peptide by NH Pro assay
T1 sequence (P08235 whole entry): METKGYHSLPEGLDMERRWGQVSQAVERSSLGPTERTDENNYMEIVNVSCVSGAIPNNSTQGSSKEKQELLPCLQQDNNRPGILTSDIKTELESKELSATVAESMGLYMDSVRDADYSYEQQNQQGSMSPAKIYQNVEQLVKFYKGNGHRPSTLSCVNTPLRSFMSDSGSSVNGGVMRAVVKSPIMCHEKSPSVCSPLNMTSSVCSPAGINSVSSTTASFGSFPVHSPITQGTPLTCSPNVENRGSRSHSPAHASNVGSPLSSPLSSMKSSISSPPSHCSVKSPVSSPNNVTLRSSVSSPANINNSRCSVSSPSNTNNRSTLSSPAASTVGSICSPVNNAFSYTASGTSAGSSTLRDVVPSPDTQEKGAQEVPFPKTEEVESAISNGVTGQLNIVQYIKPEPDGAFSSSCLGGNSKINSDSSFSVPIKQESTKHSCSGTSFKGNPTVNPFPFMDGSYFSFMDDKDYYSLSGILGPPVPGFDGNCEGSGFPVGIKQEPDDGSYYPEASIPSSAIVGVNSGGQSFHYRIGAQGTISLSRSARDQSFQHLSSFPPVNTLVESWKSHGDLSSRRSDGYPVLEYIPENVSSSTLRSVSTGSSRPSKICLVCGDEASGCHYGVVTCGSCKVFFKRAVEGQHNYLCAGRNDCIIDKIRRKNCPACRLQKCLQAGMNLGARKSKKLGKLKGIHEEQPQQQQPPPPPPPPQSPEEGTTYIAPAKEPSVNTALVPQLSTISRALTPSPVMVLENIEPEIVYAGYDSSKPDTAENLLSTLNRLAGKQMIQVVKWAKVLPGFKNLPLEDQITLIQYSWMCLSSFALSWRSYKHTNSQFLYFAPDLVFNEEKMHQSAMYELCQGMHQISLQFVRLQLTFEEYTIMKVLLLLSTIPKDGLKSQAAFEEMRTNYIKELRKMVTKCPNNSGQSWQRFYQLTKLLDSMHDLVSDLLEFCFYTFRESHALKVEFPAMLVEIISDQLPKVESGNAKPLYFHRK

[8] = molecular target: T2, Estrogen receptor (Homo sapiens, UniProt P03372); assay: Antagonist activity at estrogen receptor alpha (unknown origin) by NH Pro assay
T2 sequence (P03372 whole entry): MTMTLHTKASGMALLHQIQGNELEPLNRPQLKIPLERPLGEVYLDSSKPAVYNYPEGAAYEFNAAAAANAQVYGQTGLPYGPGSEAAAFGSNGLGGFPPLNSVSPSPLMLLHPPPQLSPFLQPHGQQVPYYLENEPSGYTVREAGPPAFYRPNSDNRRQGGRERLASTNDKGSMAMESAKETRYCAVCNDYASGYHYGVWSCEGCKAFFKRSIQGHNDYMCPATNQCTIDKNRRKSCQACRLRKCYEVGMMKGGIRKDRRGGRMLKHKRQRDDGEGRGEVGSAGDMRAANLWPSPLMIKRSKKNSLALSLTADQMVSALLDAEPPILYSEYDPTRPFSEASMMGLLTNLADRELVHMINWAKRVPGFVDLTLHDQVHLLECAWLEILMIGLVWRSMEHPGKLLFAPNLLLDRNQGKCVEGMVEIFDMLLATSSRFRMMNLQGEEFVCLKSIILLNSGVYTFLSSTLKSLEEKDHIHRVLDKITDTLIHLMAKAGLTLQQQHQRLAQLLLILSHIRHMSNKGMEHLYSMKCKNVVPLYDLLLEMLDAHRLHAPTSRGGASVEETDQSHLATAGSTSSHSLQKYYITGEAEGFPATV

[9] = molecular target: T2, Estrogen receptor; assay: Agonist activity at estrogen receptor alpha (unknown origin) by NH Pro assay
[10] = molecular target: T3, Glucocorticoid receptor (Homo sapiens, UniProt P04150); assay: Agonist activity at glucocorticoid receptor (unknown origin) by NH Pro assay
T3 sequence (P04150 whole entry): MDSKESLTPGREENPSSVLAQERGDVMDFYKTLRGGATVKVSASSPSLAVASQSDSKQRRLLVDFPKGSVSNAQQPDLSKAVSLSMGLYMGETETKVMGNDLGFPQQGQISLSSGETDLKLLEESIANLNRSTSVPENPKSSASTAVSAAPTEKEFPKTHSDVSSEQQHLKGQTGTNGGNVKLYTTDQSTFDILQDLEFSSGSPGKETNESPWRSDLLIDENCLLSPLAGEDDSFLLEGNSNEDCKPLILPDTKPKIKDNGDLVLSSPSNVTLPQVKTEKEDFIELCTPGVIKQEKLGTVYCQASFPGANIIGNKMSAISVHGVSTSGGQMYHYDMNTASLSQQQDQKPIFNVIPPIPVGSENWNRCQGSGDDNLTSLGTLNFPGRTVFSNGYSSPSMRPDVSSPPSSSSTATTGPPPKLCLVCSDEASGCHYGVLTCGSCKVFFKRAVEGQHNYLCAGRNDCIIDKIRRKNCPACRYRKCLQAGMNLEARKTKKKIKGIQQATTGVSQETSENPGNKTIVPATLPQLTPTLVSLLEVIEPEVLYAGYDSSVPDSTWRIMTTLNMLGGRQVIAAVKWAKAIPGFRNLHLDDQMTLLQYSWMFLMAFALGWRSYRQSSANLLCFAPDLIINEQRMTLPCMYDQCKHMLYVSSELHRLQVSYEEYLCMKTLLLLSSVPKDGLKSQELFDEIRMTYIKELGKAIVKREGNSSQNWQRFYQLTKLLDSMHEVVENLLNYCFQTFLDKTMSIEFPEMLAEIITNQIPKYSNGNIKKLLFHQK

[11] = molecular target: T3, Glucocorticoid receptor; assay: Antagonist activity at glucocorticoid receptor (unknown origin) by NH Pro assay

AUC/dose [1] [µM·kg·h/mg] | AUC/dose [2] [µM·kg·h/mg] | Cmax [3] [nM] | half-life [4] [h] | Vdss [5] [L/kg] | bioavailability [6] [%] | pIC50 [7] | pIC50 [8] | pEC50 [9] | pEC50 [10] | pIC50 [11] | Structure (SMILES)
0.05 | 0.75 | 60 | 1.2 | 2.8 | 7 | 7.27 | – | – | – | – | COc1cc(CNC(=O)[C@@]2(Cc3ccccc3)OC(=O)N([C@H](C)c3ccccc3)C2=O)cc(OC)c1
– | – | – | – | – | – | – | < 4.70 | < 4.70 | – | – | COC(=O)[C@@H]1CC2=CC(=O)CC[C@]2(C)[C@@]23O[C@@H]2C[C@@]2(C)[C@@H](CC[C@@]24CCC(=O)O4)[C@H]13 [EPLERENONE]
– | – | – | – | – | – | – | < 4.70 | < 4.70 | < 4.70 | 5.39 | CC(=O)S[C@@H]1CC2=CC(=O)CC[C@]2(C)[C@H]2CC[C@@]3(C)[C@@H](CC[C@@]34CCC(=O)O4)[C@H]12 [SPIRONOLACTONE]
